Consider 9 molecules from article PMC2864154 (Biochemical pharmacology, 2010).

Experiment [1] concerns MIN6 cells. Nature of the experiment: Insulin secretion assay. The experiment is classed as cell-based, mouse. The following applies: for EC50: read-out: EC50 insulin secretion, 1 h, n=3. The method in brief:
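Cells were seeded at 40,000/well and cultured 48 h in DMEM at 37°C, then preincubated 1 h in KRBB with 3.3 mM glucose and 0.3% albumin. Secretion was stimulated 1 h at 37°C in KRBB with 16.7 mM glucose (or a glucose series) ± agonist, with or without P2Y1/P2Y13 antagonists (30 μM) or a P2Y6 antagonist (10 μM). Insulin was measured by ELISA against a mouse insulin standard; n=3.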

For a further experiment, the target named is P2Y1 receptor (Mus musculus, UniProt P49650). Nature of the experiment: Competition binding against [125I]MRS2500 in MIN6 cell membranes.
Chain of P2Y1 receptor (P49650 whole entry): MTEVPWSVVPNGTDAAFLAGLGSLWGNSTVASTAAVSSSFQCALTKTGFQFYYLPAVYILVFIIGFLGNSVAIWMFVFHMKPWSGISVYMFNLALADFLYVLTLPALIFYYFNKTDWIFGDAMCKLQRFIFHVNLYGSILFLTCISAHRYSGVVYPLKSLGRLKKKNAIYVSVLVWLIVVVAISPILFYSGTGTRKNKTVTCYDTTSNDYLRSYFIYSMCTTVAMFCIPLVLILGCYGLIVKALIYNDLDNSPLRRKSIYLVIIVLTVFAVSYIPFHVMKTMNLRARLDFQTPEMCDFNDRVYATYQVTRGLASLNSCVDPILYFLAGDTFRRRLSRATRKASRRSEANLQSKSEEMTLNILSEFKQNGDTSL
The test system of another experiment is P2Y2. The conditions noted are these: read-out: EC50 PLC activation; P2Y2, transfected astrocytoma cells; cited from earlier work.
For another experiment, the system named is P2Y4. The conditions noted are these: read-out: EC50 PLC activation; P2Y4, transfected astrocytoma cells; cited from earlier work.
For experiment [2], the system named is MIN6 cells. Nature of the experiment: TNF-α induced apoptosis, PI flow cytometry. The following applies: TNF-α 50 ng/ml, 24 h; for cell death (sub-G1 peak): agonist pretreatment where present. The experiment is classed as cell-based, mouse. An outline of the steps: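 Cells were grown in 6-well plates, pretreated with agonist (10 μM, 30 min, kept present), and exposed to TNF-α 50 ng/ml. At 24 h after induction, cells were trypsinized, stained with PI (10 μg/ml) for 30 min, and analyzed by flow cytometry. Cell death was scored as the percentage of cells with sub-G1 DNA content.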

Experiment [3] relates to MIN6 cells. Nature of the experiment: Inositol phosphate. The following applies: read-out: EC50 accumulation of intracellular IP3; 30 min at 37°C, 20 mM lithium chloride, n=3. The experiment is classed as cell-based, mouse. An outline of the steps:
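MIN6 cells were grown to 80% confluence with myo-[3H]-inositol (2 μCi/ml) for 48 h. They were then exposed to P2Y ligand or buffer with 20 mM LiCl for 30 min at 37°C. The reaction was stopped with cold 20 mM formic acid, and supernatants were neutralized with NH4OH. Samples went through AG1-X8 anion exchange, with total IP3 eluted by 1 M ammonium formate/0.1 M formic acid and counted by scintillation; n=3.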

Experiment [4] has as its system MIN6 cells. The experiment can be described thus: TNF-α induced apoptosis, HO342/PI nuclei staining, fluorescence microscopy. The class given is cell-based, mouse. The following applies: TNF-α 50 ng/ml; for nuclei/cells double stained with HO342 and PI: agonist 10 μM where present. The method in brief: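 MIN6 cells were grown 48 h on coverslips, then moved to DMEM with 5% FBS. Cells were pretreated 30 min with 10 μM agonist, which stayed present, then given TNF-α 50 ng/ml (16 h per methods; legend gives staining after 24 h); PBS alone was the negative control. Staining used PI 10 μg/ml plus HO342 20 μg/ml for 10 min, viewed by fluorescence microscopy at 365 nm excitation. Condensed or fragmented blue, pink or red nuclei were scored apoptotic.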

For another experiment, the system named is P2Y6. The following applies: read-out: EC50 PLC activation; P2Y6, transfected astrocytoma cells; cited from earlier work.
Another experiment concerns the target mouse P2Y1 receptor (Mus musculus, UniProt P49650). The experiment can be described thus: Saturation binding of [125I]MRS2500 in MIN6 cell membranes. The conditions noted are these: n=3. The method in brief: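 Membranes came from MIN6 cells at 80% confluence: homogenized, cleared at 100 × g for 5 min, Polytron-homogenized in 50 mM Tris-HCl pH 7.4, and pelleted at 20,000 × g for 20 min at 4°C. They were incubated with 0.2–7.2 nM [125I]MRS2500 in 50 mM Tris, MgCl2, pH 7.4, for 60 min at 4°C. Nonspecific binding used 10 μM unlabelled ligand. Bound ligand was collected on GF/B filters; Bmax was expressed per mg protein (BCA) and KD from saturation/Scatchard analysis; n=3.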

The mark [5] stands for this setting: against [125I]MRS2500, MIN6 cell membranes, mean ± s.e.m. of three experiments.

Read-outs that look alike come from different tables or passages of the source.

Chain of mouse P2Y1 receptor (P49650 whole entry): as above

As usually defined, the Ki is the dissociation constant of the complex between target and ligand, obtained from inhibition or displacement. The low end stands for higher affinity, the high end for lower affinity. Consider `Nc1ncnc2c1ncn2[C@@H]1O[C@H](COP(=O)(O)OP(=O)(O)O)[C@@H](O)[C@H]1O` [ADP], for which the “effect on insulin release” value in the experiment with MIN6 cells [1] (agonist 10 μM, 16.7 mM glucose) is given as “stimulated insulin release”. Also, the “concentration at which insulin secretion was maximal” value in the experiment on MIN6 cells [1] (concentration response studies, 16.7 mM glucose) is 10 µM. The same molecule registered a Ki at P2Y1 receptor (setting [5]) of 335 ± 3.9 nM.
Molecule `CNc1ncnc2c1ncn2[C@H]1C[C@H](OP(=O)(O)O)[C@@H](COP(=O)(O)O)O1` [MRS2179, N^6-methyl-2′-deoxyadenosine-3′,5′-bisphosphate] displayed a Ki at P2Y1 receptor of 49.8 ± 0.23 nM.
The molecule `CNc1nc(Cl)nc2c1ncn2[C@H]1C[C@H](OP(=O)(O)O)[C@]2(COP(=O)(O)O)C[C@H]12` [MRS2279, 2-chloro-N^6-methyl-(N)-methanocarba-2′-deoxyadenosine-3′,5′-bisphosphate] displayed a Ki at P2Y1 receptor (setting [5]) of 6.86 ± 0.12 nM.
For orientation: EC50 means the midpoint of the concentration-response curve. With `CSc1nc(N)c2ncn(C3CC(O)C4(COP(=O)(O)OP(=O)(O)O)CC34)c2n1` (stereo not drawn) [MRS2365, (N)-methanocarba-2′-deoxy-2-methylthio-adenosine-5′-diphosphate], the EC50 in the experiment with MIN6 cells [1] (16.7 mM glucose) worked out at 25.8 ± 5.6 nM.
In the case of `CNc1nc(I)nc2c1ncn2[C@H]1C[C@H](OP(=O)(O)O)[C@]2(COP(=O)(O)O)C[C@H]12` [MRS2500, 2-iodo-N^6-methyl-(N)-methanocarba-2′-deoxyadenosine-3′,5′-bisphosphate], at P2Y1 receptor (setting [5]), the affinity corresponds to a Ki of 2.92 ± 0.21 nM.
`S=C=Nc1cccc(NC(=S)NCCCCNC(=S)Nc2cccc(N=C=S)c2)c1` [MRS2578]: in the experiment with MIN6 cells [1] (antagonist 10 μM, Up3U 10 μM), the “effect of antagonist on insulin secretion induced by Up3U” value is “significantly blocked”.
Regarding `O=c1ccn([C@@H]2O[C@H](COP(=O)(O)OP(=O)(O)OP(=O)(O)OC[C@@H]3O[C@@H](n4ccc(=O)[nH]c4=O)C(O)[C@@H]3O)[C@H](O)C2O)c(=O)[nH]1` (stereo partly drawn) [Up3U, P^1,P^4-di(uridine 5′-)triphosphate], the EC50 was 1310 ± 210 nM with P2Y2; 870 ± 110 nM in the experiment on P2Y4; 29 ± 7.3 nM in the experiment with MIN6 cells [3]; 30.7 ± 12.7 nM in the experiment with MIN6 cells [1] (16.7 mM glucose); 270 ± 70 nM in the experiment with P2Y6. Further, the “reduction of cell death compared to TNF-α alone” value in the experiment with MIN6 cells [2] (agonist pretreatment) is recorded as “significant reduction in cell death”. Further, the “cell death (sub-G1 peak)” value with MIN6 cells [2] was found to be 25%. Besides, in the experiment with MIN6 cells [1] (3.3 mM glucose, data not shown), the “effect on insulin secretion at low glucose” value is given as “did not show any significant effect”. The “increase in insulin secretion compared with glucose alone” value in the experiment with MIN6 cells [1] (agonist 10 μM, 35 mM glucose) is 2 fold. In addition, the “cells homogeneously stained only with HO342” value in the experiment on MIN6 cells [4] (agonist 10 μM) is listed as “more than 80%”. Besides, the “cytoprotection against TNF-α induced apoptosis (microscopy)” value with MIN6 cells [4] (agonist 10 μM pretreatment) is given as “significant cytoprotection”. Further, the “nuclei/cells double stained with HO342 and PI” value in the experiment on MIN6 cells [4] is listed as ~ 10%.
The term Kd denotes the constant that tells how readily two partners part at equilibrium. High values mean lower affinity, low ones higher affinity. Consider `CNc1nc(I)nc2c1ncn2[C@H]1C[C@H](OP(=O)(O)O)[C@]2(COP(=O)(O)O)C[C@H]12` [[^125I]MRS2500], for which the Bmax on mouse P2Y1 receptor is 307±22 fmol receptor per mg protein. This molecule had a Kd at mouse P2Y1 receptor (saturation binding, 60 min at 4° C) of 4.74 ± 0.47 nM.
For TNF-α, the “cell death (sub-G1 peak)” value with MIN6 cells [2] is recorded as 54%. Moreover, the “nuclei/cells double stained with HO342 and PI” value in the experiment with MIN6 cells [4] was 30-40%.
